PHOSPHO1 inh: blocks human PHOSPHO1 phosphatase activity | Q8TCT1 | recombinant PHOSPHO1, absorbance phosphatase assay | inhibition, % at 13.3 µM | actives 1.1% (n = 290,000); in the data active = inhibition above about 60%
Runt-CBFb FRET: inhibitors of human RUNX1 Runt domain binding to CBFb | Q01196+Q13951 | Cerulean-Runt/Venus-CBFb FRET ratio 530/480, 1 h | inhibition, % at 20 µM | actives 0.46% (n = 220,000) | AID 1496;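 active = inhibition over about 50% at 20 µM in the single-dose screen, limit read from the data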;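 note: 0% = DMSO wells and 100% = excess unlabeled CBFb competitor control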
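Assay system: Cerulean-Runt domain fusion protein, energy donor; Signal: fluorescence energy transfer, 422 nm excitation, 530/480 nm emission; Timing: 1 h compound exposure, room temperature; Control set: unlabeled CBFb; Medium: Tris buffer pH 7.5 with salts and BSA; Compound: single test concentration of 20 µM, 1% DMSO final; Probe or stimulus: Venus-CBFb 100 nM.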
Runt-SMMHC FRET: Runt domain-CBFb-SMMHC interaction inhibition | actives 0.74% (n = 220,000) | AID 1434 | Q01196+Q13951 | Cerulean-Runt/Venus-CBFb-SMMHC FRET ratio 530/480, 1 h | inhibition, % at 20 µM;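 active = mean inhibition across duplicate retests at 20 µM reaching about 50%, limit read from the data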;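 note: 0% = DMSO wells and 100% = wells with excess untagged CBFb-SMMHC; inhibitors lower the FRET ratio by blocking Runt binding to CBFb-SMMHC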
Wee1 degr inh: inhibitors of human Wee1 degradation; HeLa Luc-Wee1K328M stability, luciferase luminescence; 100% = proteasome inhibitor MG132 effect; actives 1.2% (n = 220,000); reporter increase, % at 5 µM;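 active = activation above the mean of all tested compounds plus 3 SD, set per screening run, cut at about 8.8% in these data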;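 note: cells exposed to compound for 20 h before luminescence read; 0% = DMSO alone and 100% = MG132 at 30 µM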
Target sequence (P30291 whole entry K328M): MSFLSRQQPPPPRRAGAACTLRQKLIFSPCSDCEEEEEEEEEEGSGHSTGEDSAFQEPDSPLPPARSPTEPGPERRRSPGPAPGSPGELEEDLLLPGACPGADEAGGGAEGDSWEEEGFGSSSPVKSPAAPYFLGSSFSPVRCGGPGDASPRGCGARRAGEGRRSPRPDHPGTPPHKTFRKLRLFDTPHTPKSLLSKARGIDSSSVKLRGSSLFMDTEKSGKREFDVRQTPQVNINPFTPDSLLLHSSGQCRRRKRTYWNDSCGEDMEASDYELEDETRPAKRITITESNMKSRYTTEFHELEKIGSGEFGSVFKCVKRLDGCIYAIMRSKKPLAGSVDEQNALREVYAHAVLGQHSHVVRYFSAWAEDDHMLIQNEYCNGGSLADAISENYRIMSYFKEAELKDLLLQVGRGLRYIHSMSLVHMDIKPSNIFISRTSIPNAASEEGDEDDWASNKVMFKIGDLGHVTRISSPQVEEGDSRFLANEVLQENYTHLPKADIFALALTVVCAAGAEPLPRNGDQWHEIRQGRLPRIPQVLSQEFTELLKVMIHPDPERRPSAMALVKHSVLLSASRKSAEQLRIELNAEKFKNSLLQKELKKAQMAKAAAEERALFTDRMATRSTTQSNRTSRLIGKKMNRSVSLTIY
Efa HMGR inh: blocks class II HMG-CoA reductase of Enterococcus faecalis. actives 0.41% (n = 190,000). purified E. faecalis HMGR, NADPH absorbance 340 nm kinetic. AID 1066. inhibition, % at 10 µM;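 active = inhibition above a set limit, the median over all tested compounds plus 3 SD, cut at about 9.5% in these data; inconclusive = no clear call, values can overlap the other calls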;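 note: enzyme runs in reverse so mevalonate oxidation gives rising NADPH absorbance; 0% = complete reaction with DMSO and 100% = background rate lacking mevalonate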
RanGTP-Impb inh: disruptors of Ran-importin-beta complex formation – biochemical, FRET, CFP-Ran, YFP-importin-beta, homogeneous, primary screen. cell-free CFP-Ran/YFP-importin-beta FRET ratio. inhibition, % (no concentration beside the values). actives 1.1% (n = 300,000);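 active = more than half of the replicate wells show a fall in the fluorescence ratio signal beyond about 16%, limit read from the data, passing the limit was not always enough; inconclusive = exactly half of the replicate wells pass the set limit; inactive = fewer than half of replicates pass the limit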;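 note: 0% = DMSO wells and 100% = Ran loaded with GDP instead of GTP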
Wee1 degr conf: confirmation of human Wee1 degradation inhibitors; activation, % at 5 µM; shares compounds with Wee1 degr inh; HeLa Luc-Wee1K328M degradation, luminescence; vehicle 0%, proteasome-blocked wells 100%; actives 4% (n = 1,100); in the data active = activation above about 8.9%
* = called active by the depositor; ? = inconclusive; / = not tested or not shown. In the library only some 3.4% were active in any assay of this set; here they are far more common.

SMILES	PHOSPHO1 inh	Runt-CBFb FRET	Runt-SMMHC FRET	Wee1 degr inh	Efa HMGR inh	RanGTP-Impb inh	Wee1 degr conf
C/C(=N\O)C1CCCCC1	28.3	1.5	2.6	7.4	/	5.0	/
COc1ccc(/C=C/C(=O)NC(=S)N2CCOCC2)cc1	-96.9	/	/	/	/	-2.5	/
COc1ccc(-c2cc(=NC(CC(C)C)C(=O)O)c3cc(C)ccc3o2)cc1 (centres undefined)	-4.0	-2.2	11.2	11.8*	-2.8	5.0	-0.8
C/C(=N\NC(=O)c1nc2ccccn2c1C)c1ccc2c(c1)OCO2	7.4	11.6	-0.5	11.9*	1.3	1.6	3.9
Cn1c(SCC(=O)NC2CCCC2)nnc1-c1cccs1	26.1	/	/	/	/	0.6	/
CCOC(=O)c1c(NC(=S)NC(=O)c2ccc(Cn3cc(Cl)cn3)o2)sc2c1CCCCC2	3.8	0.6	4.2	-0.7	2.2	-4.8	/
CC12CC3(C)CC(C)(C1)CC(C(=O)NCC(=O)O)(C2)C3	43.9	-0.9	0.5	0.4	1.2	2.8	/
COC(=O)c1c(NC(=O)c2ccc(S(=O)(=O)N3CCOCC3)cc2)sc2c1CCN(C)C2	-5.8	-1.9	6.5	1.4	0.3	/	/
CC(=O)Nc1ccc2nc(NC(=O)c3cccs3)sc2c1	18.8	1.3	-0.3	11.2*	/	1.7	0.7
O=c1[nH]c2ccccc2c2ccccc12	-39.4	0.7	1.6	-0.5	-3.3	-0.7	/
O=Cc1cccn1-c1cccnc1	5.3	-0.5	3.0	-0.3	-2.2	3.1	/
O=C1c2ccccc2NC(c2ccc(Cl)cc2Cl)N1O (centres undefined)	1.6	-2.6	-1.5	-1.8	15.2*	1.2	/
O=C(Nc1nc(-c2ccccn2)cs1)c1ccc2c(c1)OCCO2	27.7	1.5	-0.8	31.1*	-5.5	-0.2	2.2
Cc1ccc(/C=C/C(=O)Nc2ccc(Oc3ccccc3)cc2)o1	-5.8	33.7	17.5	14.9*	-3.1	-1.9	2.1
N=c1c2c3c(sc2ncn1Cc1ccco1)CCCCC3	7.4	-1.5	-5.8	11.6*	-3.4	-1.9	-1.7
CCc1nc(C)cc2c1sc1ccccc12	6.2	-0.5	-1.1	24.7*	/	3.6	0.8
COc1cccc(NC(=O)CCS(=O)(=O)c2ccc3c(c2)oc(=O)n3C)c1	27.6	/	/	/	/	3.5	/
CCc1ccc(CNC(=O)c2ccc(NC(=O)C3=CSCCO3)cc2)cc1	48.8	/	/	/	/	1.8	/
COc1ccc(C2CC(c3ccc4ccccc4c3)=NN2C(=O)COC(=O)C2CCC(=O)N2)cc1 (centres undefined)	-26.7	-9.4	-1.7	14.2*	-0.7	1.3	7.9
O=C(NCCNC(=O)c1ccccn1)c1ccccc1	-24.5	/	/	/	/	1.5	/
CCc1cc(=O)oc2c(CN3CCN(C)CC3)c(O)ccc12	11.4	/	/	/	/	4.0	/
COc1ccc(NC(=O)/C(Cl)=C(/Cl)S(=O)Cc2ccccc2)cn1 (centres undefined)	39.8	34.4	17.6	16.6*	-2.0	-1.3	24.6*
COC(=O)c1cccc(Nc2ncnc3sccc23)c1	-23.5	-0.9	7.5	13.6*	-0.7	-0.2	-0.5
CC(=O)Nc1ccc2nc(-c3cccs3)[nH]c2c1	18.5	-0.6	2.5	15.6*	-10.4	0.9	-0.7
Cc1cc(C(=O)CSc2nc3ccccc3o2)c(C)n1CC1CCCO1 (centres undefined)	92.7*	6.4	-4.1	10.9*	-14.3	0.5	1.0
SMILES	PHOSPHO1 inh	Runt-CBFb FRET	Runt-SMMHC FRET	Wee1 degr inh	Efa HMGR inh	RanGTP-Impb inh	Wee1 degr conf
Cc1ccc(NC(=O)COC(=O)[C@H](C)N2C(=O)C3CC=CCC3C2=O)cc1S(=O)(=O)N(C)C (some centres undefined)	27.7	-1.0	0.3	13.8*	-7.6	1.1	4.0
CCCc1cc(C(=O)NCc2ccco2)no1	-2.3	0.8	-4.2	4.8	2.3	1.9	/
COc1ccc(CCNC(=O)C(=O)NCC2OCCN2C(=O)c2ccc(Cl)cc2)cc1 (centres undefined)	37.7	/	/	/	/	1.8	/
O=C(CN1N=C(c2ccccc2)CCC1=O)NCCN1CCc2ccccc2C1	-3.5	-0.4	-4.1	12.8*	-6.0	-0.4	0.9
Cc1nc(NC(=O)c2cc3c(s2)CCCCC3)sc1C(=O)N(C)C	-29.1	-0.2	1.9	4.9	-2.5	?	/
Cc1nnc(NC(=O)c2ccc3ccccc3n2)s1	11.4	-1.6	-2.5	14.1*	-1.2	-4.3	6.3
CCOC(=O)c1c(S(=O)(=O)NCC(=O)Nc2ccc(F)cc2F)c(C)n(C)c1C	57.9	/	/	/	/	2.4	/
COc1ccc2c(COC(=O)CC3Sc4ccccc4NC3=O)cc(=O)oc2c1 (centres undefined)	-13.2	-1.0	4.0	11.4*	-1.4	2.1	1.1
COc1cc(C=O)ccc1OCCCOc1ccccc1[N+](=O)[O-]	16.3	-0.6	-1.5	2.0	-0.9	?	/
O=C(N/N=C/c1cccs1)/C(=C/c1ccccc1)NC(=O)c1ccccc1	6.0	-0.5	6.9	11.9*	-5.7	1.2	-1.8
CN(C)c1nc(N)nc(-c2nc3ccccc3s2)n1	52.7	-0.1	39.9	11.7*	2.1	-2.5	1.5
CN1/C(=C\C(=O)COC(=O)CNC(=O)c2ccccc2F)C(C)(C)c2ccccc21	-9.0	-1.6	3.6	23.1*	-5.1	0.3	-0.7
Clc1ccc(Cn2ncc3c(N4CCCCC4)ncnc32)cc1	-13.5	-2.0	2.3	0.1	-1.1	8.4	/
COc1cc(CNc2ccc(N3CCN(C(C)=O)CC3)cc2)ccc1OCc1ccc(F)cc1	3.6	1.1	1.4	11.6*	-2.3	0.6	3.0
CCCC(=O)Nc1ccc(Br)c(Cl)c1	10.1	0.5	1.5	1.5	-5.2	-3.0	/
CN(C)C(=S)NC(=O)C12CC3(C)CC(C)(CC(C)(C3)C1)C2	-82.0	-0.5	1.0	10.9*	/	0.5	-1.4
O=c1cc(-c2ccccc2)cc(-c2ccccc2)n1O	/	/	/	/	/	0.2	/
Cc1ccccc1-n1c2nc(=O)n(C)c(=O)c-2cc2ccccc21	32.7	11.9	81.0*	14.4*	/	136.5*	1.0
CC(=O)C1=C(O)C(=O)N(c2ccc(C)cc2)C1c1ccc([N+](=O)[O-])cc1 (centres undefined)	3.6	1.1	-2.1	8.7	-3.0	?	/
O=C(Nc1nc(-c2ccccn2)cs1)C1COc2ccccc2O1 (centres undefined)	45.9	0.9	2.3	-2.2	-5.3	/	/
C=C(C)COc1ccc(-c2[nH]ncc2Oc2ccc(OC)cc2)c(O)c1	17.1	1.8	3.7	18.0*	/	-0.8	3.8
CC1CCCN(CC(O)COC(c2ccccc2)c2ccccc2)C1 (centres undefined)	16.8	0.0	2.3	12.2*	0.9	1.4	-1.1
COc1ccc(-n2c(=O)cc(N3CCN(Cc4ccccc4)CC3)[nH]c2=O)cc1	6.4	/	-1.2	-1.5	2.3	?	/

Bioassay records from PubChem BioAssay.
